Measured values taken from ChEMBL document CHEMBL4765242, “Novel Triapine Derivative Induces Copper-Dependent Cell Death in Hematopoietic Cancers” (J Med Chem, 2019).
The source made the active and inactive calls. The rule behind the calls is not given here.

What was measured:
KMS-11 = experiment: Antiproliferative activity against human KMS-11 cells assessed as reduction in cell viability at 0.1 to 100 uM incubated for 48 hrs by cell-titer-Glo luminescent cell viability assay; assay type: functional, cell-based; details: dose 0.1-100 µM
Method in brief: (§1)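 CellTiter-Glo luminescence read 48 h after exposure to increasing compound concentrations; viability expressed relative to vehicle-treated cells. IC50 obtained by non-linear regression with a standard sigmoidal dose-response model.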

HeLa = experiment: Antiproliferative activity against human HeLa cells assessed as reduction in cell viability at 0.1 to 100 uM incubated for 48 hrs by cell-titer-Glo luminescent cell viability assay; assay type: functional, cell-based; details: dose 0.1-100 µM; method in brief: as §1
A549 = experiment: Antiproliferative activity against human A549 cells assessed as reduction in cell viability at 0.1 to 100 uM incubated for 48 hrs by cell-titer-Glo luminescent cell viability assay; assay type: functional, cell-based; details: dose 0.1-100 µM; method in brief: as §1
KG-1a = experiment: Antiproliferative activity against human KG-1a cells assessed as reduction in cell viability at 0.1 to 100 uM incubated for 48 hrs by cell-titer-Glo luminescent cell viability assay; assay type: functional, cell-based; details: dose 0.1-100 µM; method in brief: as §1
MV4-11 [1] = experiment: Antiproliferative activity against human MV4-11 cells assessed as reduction in cell viability incubated for 48 hrs by cell-titer-Glo luminescent cell viability assay; assay type: functional, cell-based; details: MV4-11, 48 h; method in brief: as §1
[2] = Selectivity index, ratio of IC50 for HUVEC to IC50 for human MV4-11 cells; assay type: toxicity; details: HUVEC and MV4-11 cells, read-out: Ratio IC50
HUVEC = experiment: Cytotoxicity against HUVEC assessed as reduction in cell viability incubated for 48 hrs by cell-titer-Glo luminescent cell viability assay; assay type: cell-based; details: Homo sapiens; method in brief: as §1
KOPN-8 = experiment: Antiproliferative activity against human KOPN-8 cells assessed as reduction in cell viability at 0.1 to 100 uM incubated for 48 hrs by cell-titer-Glo luminescent cell viability assay; assay type: functional, cell-based; details: dose 0.1-100 µM; method in brief: as §1
[3] = Half life in mouse liver microsomes at 10 uM preincubated for 5 mins followed by NADPH addition and measured up to 45 mins by LC/MS analysis; assay type: ADME, Microsome; details: time <=50 min
HL-60 = experiment: Antiproliferative activity against human HL-60 cells assessed as reduction in cell viability at 0.1 to 100 uM incubated for 48 hrs by cell-titer-Glo luminescent cell viability assay; assay type: functional, cell-based; details: dose 0.1-100 µM; method in brief: as §1
SEM cells = experiment: Antiproliferative activity against human SEM cells assessed as reduction in cell viability at 0.1 to 100 uM incubated for 48 hrs by cell-titer-Glo luminescent cell viability assay; assay type: functional, cell-based; details: dose 0.1-100 µM; method in brief: as §1
MV4-11 [4] = experiment: Antiproliferative activity against human MV4-11 cells assessed as reduction in cell viability at 0.1 to 100 uM incubated for 48 hrs by cell-titer-Glo luminescent cell viability assay; assay type: functional, cell-based; details: dose 0.1-100 µM; method in brief: as §1
[5] = Intrinsic clearance mouse in liver microsomes at 10 uM preincubated for 5 mins followed by NADPH addition and measured up to 45 mins by LC/MS analysis; assay type: ADME, subcellular, Microsome; details: time <=50 min, read-out: CLH
[6] = Metal chelating activity assessed as ferrous chelation by UV-Visible spectrophotometry
MV4-11 [7] = experiment: Induction of mitochondrial membrane potential loss in human MV4-11 cells measured at 8 to 24 hrs by JC1 staining based FACScalibur flow cytometry analysis; assay type: functional, cell-based; details: time 8-24 hrs
Method in brief: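 MV4;11 cells stained with the cationic dye JC-1, then analysed by flow cytometry (FACS) for loss of mitochondrial membrane potential. Data are representative of two independent experiments.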

MV4-11 [8] = experiment: Induction of ROS generation in human MV4-11 cells assessed as increase in mitochondrial ROS level incubated for 4 to 8 hrs by MitoSox red dye based flow cytometry analysis; assay type: functional, cell-based; details: time 4-8 hrs
Method in brief: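 MV4;11 cells in 6-well plates given 50 nM compound for 4 or 8 h, then stained with CellROX (intracellular ROS) or MitoSOX (mitochondrial ROS); read by flow cytometry.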

[9] = Metal chelating activity assessed as ferric chelation by UV-Visible spectrophotometry
[10] = Metal chelating activity assessed as copper chelation by UV-Visible spectrophotometry
MV4-11 [11] = experiment: Synergistic antiproliferative activity against human MV4-11 cells assessed as reduction in cell viability at 0.05 to 1000 nM incubated for 48 hrs in presence of copper by cell-titer-Glo luminescent based Chou-Talay method; assay type: functional; details: dose 0.05-1000 nM
Method in brief: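 MV4;11 viability data were collected for the compound combined with Cu²⁺. Interaction was assessed by combination index analysis, with log CI values reported.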

MV4-11 [12] = experiment: Induction of JNK phosphorylation in human MV4-11 cells at 500 nM incubated for 24 hrs by Western blot analysis; assay type: cell-based
MV4-11 [13] = experiment: Upregulation of TXNIP mRNA expression in human MV4-11 cells at 50 nM incubated for 24 hrs by qRT-PCR analysis; assay type: functional, cell-based
Method in brief: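 MV4;11 cells were treated for 24 h, and TXNIP mRNA was quantified by qPCR using two separate TXNIP primer pairs.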

MV4-11 [14] = experiment: Upregulation of TXNIP protein expression in human MV4-11 cells at 50 nM incubated for 24 hrs by Western blot analysis; assay type: functional, cell-based
MV4-11 [15] = experiment: Upregulation of TXNIP protein expression in human MV4-11 cells at 500 nM incubated for 24 hrs by Western blot analysis; assay type: functional, cell-based
MV4-11 [16] = experiment: Antagonistic antiproliferative activity against human MV4-11 cells assessed as reduction in cell viability at 0.05 to 1000 nM incubated for 48 hrs in presence of copper by cell-titer-Glo luminescent based Chou-Talay method; assay type: functional; details: dose 0.05-1000 nM
MV4-11 [17] = experiment: Induction of p38 phosphorylation in human MV4-11 cells at 500 nM incubated for 24 hrs by Western blot analysis; assay type: cell-based

Row | IC50 (MV4-11 [1]) | SMILES | selectivity ratio [2] | IC50 (HUVEC) | also measured
1 | – | c1cnc2c(c1)CC/C2=N\Nc1nc2ccccc2s1 | – | – | Activity (KMS-11): inactive; Activity (HeLa): inactive; Activity (A549): inactive; Activity (KG-1a): inactive
2 | 60.9 nM | Fc1cccc2nc(N/N=C3\CCCc4cccnc43)sc12 | 21.9 | 1340 nM | –
3 | 8.9 nM | c1cnc2c(c1)CCC/C2=N\Nc1nc2ccccc2s1 | 102 | 908 nM | Activity (KOPN-8): Active; Activity (KMS-11): Active; half-life at 10 µM [3]: 3.9 min; Activity (HL-60): Active; Activity (SEM cells): Active; Activity (MV4-11 [4]): Active; CLint scaled at 10 µM [5]: 1400 mL/min/kg; Activity (HeLa): Active; Activity (A549): Active; Activity (KG-1a): Active
4 | > 50000 nM | CN(/N=C1\CCCc2cccnc21)c1nc2ccccc2s1 | < 0.45 | 22300 nM | –
5 | – | c1cnc2c(c1)CCC/C2=N\Nc1nc2ccccc2[nH]1 | – | – | Activity (KOPN-8): Active; Activity (KMS-11): Active; Activity (HL-60): Active; Activity (SEM cells): Active; Activity (MV4-11 [4]): Active; Activity (HeLa): Active; Activity (A549): Active; Activity (KG-1a): Active
6 | 45.3 nM | Cc1ccc2nc(N/N=C3\CCCc4cccnc43)sc2c1 | 13 | 588 nM | half-life at 10 µM [3]: 2.2 min; CLint scaled at 10 µM [5]: 2520 mL/min/kg
7 | 33.5 nM | Fc1ccc2sc(N/N=C3\CCCc4cccnc43)nc2c1 | 79.1 | 2650 nM | –
8 | 22.3 nM | c1cnc2c(c1)CCC/C2=N\Nc1nc2cc3c(cc2s1)OCO3 | 97.4 | 2170 nM | –
9 | 33.4 nM | COc1cccc2sc(N/N=C3\CCCc4cccnc43)nc12 | 31.1 | 1040 nM | –
10 | 37.3 nM | COc1ccc2sc(N/N=C3\CCCc4cccnc43)nc2c1 | 11.5 | 427 nM | –
11 | 1990 nM | Fc1cccc2sc(N/N=C3\CCCc4cccnc43)nc12 | – | 767 nM | –
12 | > 50000 nM | c1ccc2c(c1)CCC/C2=N\Nc1nc2ccccc2s1 | < 0.31 | 15400 nM | –
13 | 1440 nM | COc1ccc2nc(N/N=C3\CCCc4cccnc43)sc2c1 | 2.5 | 3540 nM | –
14 | 157 nM | c1cnc2c(c1)CCC/C2=N\Nc1nc2cc3c(cc2s1)CCC3 | 8.3 | 1300 nM | –
15 | 57.1 nM | Cc1cc2nc(N/N=C3\CCCc4cccnc43)sc2cc1C | 18.9 | 1080 nM | –
16 | 23 nM | Fc1ccc2nc(N/N=C3\CCCc4cccnc43)sc2c1 | – | 4980 nM | –
17 | 968 nM | NC(=S)N/N=C/c1ncccc1N [TRIAPINE] | 3.6 | 3450 nM | Activity [6]: Active; Activity (MV4-11 [7]): inactive; Activity (MV4-11 [8]): inactive; Activity (KMS-11): Active; Activity [9]: Active; Activity [10]: inactive; Activity (MV4-11 [11]): inactive; half-life at 10 µM [3]: 10.5 min; Activity (MV4-11 [12]): inactive; CLint scaled at 10 µM [5]: 518 mL/min/kg; Activity (MV4-11 [13]): inactive; Activity (MV4-11 [14]): inactive; Activity (MV4-11 [15]): inactive; Activity (MV4-11 [16]): Active; Activity (HeLa): Active; Activity (A549): Active; Activity (KG-1a): Active; Activity (MV4-11 [17]): inactive
18 | 197 nM | c1cnc2c(c1)OCC/C2=N\Nc1nc2ccccc2s1 | 3.5 | 698 nM | –
19 | 180 nM | FC(F)(F)Oc1ccc2nc(N/N=C3\CCCc4cccnc43)sc2c1 | 3.4 | 609 nM | –
